Test results: ChEMBL document CHEMBL5058577, “EUbOPEN Chemogenomics Library 2 (Multiplex)” (2022)

Tested on: U2OS
Assay: Multiplex assay against U2OS
Type: toxicity, cell-based
Details: human
Summary of the method: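 Live cells were stained at seeding with Hoechst33342, BioTracker Green Microtubule Cytoskeleton Dye, MitoTracker Red and Annexin V Alexa Fluor 680, then imaged on a CQ1 microscope at 37°C and 5% CO2 after compound addition. CellPathfinder machine-learning gating split cells into Hoechst high-intensity objects or normal cells. Normal cells were split into healthy, pyknosed or fragmented nuclei, and pyknosed cells into mitotic or apoptotic. Tubulin, mitochondrial-mass and membrane-permeability phenotypes are per cents of healthy-nucleus cells.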

[1] = 12 h, 1 µM, compound concentration 1 uM, replicate 1
[2] = 12 h, 1 µM, compound concentration 1 uM, replicate 2
[3] = 12 h, 10 µM, compound concentration 10 uM, replicate 1
[4] = 12 h, 10 µM, compound concentration 10 uM, replicate 2
[5] = 24 h, 1 µM, compound concentration 1 uM, replicate 1
[6] = 24 h, 1 µM, compound concentration 1 uM, replicate 2
[7] = 24 h, 10 µM, compound concentration 10 uM, replicate 1
[8] = 24 h, 10 µM, compound concentration 10 uM, replicate 2
[9] = 48 h, 1 µM, compound concentration 1 uM, replicate 1
[10] = 48 h, 1 µM, compound concentration 1 uM, replicate 2
[11] = 48 h, 10 µM, compound concentration 10 uM, replicate 1
[12] = 48 h, 10 µM, compound concentration 10 uM, replicate 2

COc1cc2nc(N3CCN(C(=O)COc4c(OC)cccc4C(C)C)CC3)nc(N)c2cc1OC.Cl.Cl
Population Apoptotic (%) [1]: 67% | Population Fragmented Nuclei (%) [1]: 21% | Population Healthy Nuclei (%) [1]: 66% | Population Hoechst High Intensity Objects (%) [1]: 3% | Population Membrane Permeable-Phenotype (%) [1]: 10% | Population Mitochondria Different-Phenotype (%) [1]: 5% | Population Mitotic Cells (%) [1]: 32% | Population Normal (%) [1]: 96% | Population Pyknosed Nuclei (%) [1]: 11% | Population Tubulin-Different-Phenotype (%) [1]: 6% | Total Cell Count [1]: 256 | Population Apoptotic (%) [2]: 33% | Population Fragmented Nuclei (%) [2]: 10% | Population Healthy Nuclei (%) [2]: 84% | Population Hoechst High Intensity Objects (%) [2]: 2% | Population Mitochondria Different-Phenotype (%) [2]: 6% | Population Mitotic Cells (%) [2]: 66% | Population Normal (%) [2]: 97% | Population Pyknosed Nuclei (%) [2]: 4% | Total Cell Count [2]: 136 | Population Apoptotic (%) [3]: 55% | Population Fragmented Nuclei (%) [3]: 30% | Population Healthy Nuclei (%) [3]: 43% | Population Hoechst High Intensity Objects (%) [3]: 3% | Population Membrane Permeable-Phenotype (%) [3]: 60% | Population Mitochondria Different-Phenotype (%) [3]: 55% | Population Mitotic Cells (%) [3]: 44% | Population Normal (%) [3]: 96% | Population Pyknosed Nuclei (%) [3]: 25% | Population Tubulin-Different-Phenotype (%) [3]: 75% | Total Cell Count [3]: 233 | Population Apoptotic (%) [4]: 66% | Population Fragmented Nuclei (%) [4]: 19% | Population Healthy Nuclei (%) [4]: 48% | Population Hoechst High Intensity Objects (%) [4]: 0% | Population Membrane Permeable-Phenotype (%) [4]: 54% | Population Mitochondria Different-Phenotype (%) [4]: 65% | Population Mitotic Cells (%) [4]: 33% | Population Normal (%) [4]: 99% | Population Pyknosed Nuclei (%) [4]: 32% | Population Tubulin-Different-Phenotype (%) [4]: 68% | Total Cell Count [4]: 151 | Population Apoptotic (%) [5]: 84% | Population Fragmented Nuclei (%) [5]: 21% | Population Healthy Nuclei (%) [5]: 67% | Population Hoechst High Intensity Objects (%) [5]: 3% | Population Membrane Permeable-Phenotype (%) [5]: 6% | Population Mitochondria Different-Phenotype (%) [5]: 8% | Population Mitotic Cells (%) [5]: 15% | Population Normal (%) [5]: 96% | Population Pyknosed Nuclei (%) [5]: 11% | Population Tubulin-Different-Phenotype (%) [5]: 4% | Total Cell Count [5]: 297 | Population Apoptotic (%) [6]: 80% | Population Fragmented Nuclei (%) [6]: 15% | Population Healthy Nuclei (%) [6]: 77% | Population Hoechst High Intensity Objects (%) [6]: 0% | Population Membrane Permeable-Phenotype (%) [6]: 10% | Population Mitochondria Different-Phenotype (%) [6]: 7% | Population Mitotic Cells (%) [6]: 20% | Population Normal (%) [6]: 99% | Population Pyknosed Nuclei (%) [6]: 6% | Population Tubulin-Different-Phenotype (%) [6]: 5% | Total Cell Count [6]: 154 | Population Apoptotic (%) [7]: 76% | Population Fragmented Nuclei (%) [7]: 30% | Population Healthy Nuclei (%) [7]: 36% | Population Hoechst High Intensity Objects (%) [7]: 9% | Population Membrane Permeable-Phenotype (%) [7]: 40% | Population Mitochondria Different-Phenotype (%) [7]: 49% | Population Mitotic Cells (%) [7]: 24% | Population Normal (%) [7]: 90% | Population Pyknosed Nuclei (%) [7]: 33% | Population Tubulin-Different-Phenotype (%) [7]: 50% | Total Cell Count [7]: 246 | Population Apoptotic (%) [8]: 87% | Population Fragmented Nuclei (%) [8]: 20% | Population Healthy Nuclei (%) [8]: 40% | Population Hoechst High Intensity Objects (%) [8]: 12% | Population Membrane Permeable-Phenotype (%) [8]: 49% | Population Mitochondria Different-Phenotype (%) [8]: 50% | Population Mitotic Cells (%) [8]: 12% | Population Normal (%) [8]: 87% | Population Pyknosed Nuclei (%) [8]: 39% | Population Tubulin-Different-Phenotype (%) [8]: 60% | Total Cell Count [8]: 185 | Population Apoptotic (%) [9]: 83% | Population Fragmented Nuclei (%) [9]: 20% | Population Healthy Nuclei (%) [9]: 70% | Population Hoechst High Intensity Objects (%) [9]: 2% | Population Membrane Permeable-Phenotype (%) [9]: 6% | Population Mitochondria Different-Phenotype (%) [9]: 6% | Population Mitotic Cells (%) [9]: 16% | Population Normal (%) [9]: 97% | Population Pyknosed Nuclei (%) [9]: 8% | Population Tubulin-Different-Phenotype (%) [9]: 4% | Total Cell Count [9]: 441 | Population Apoptotic (%) [10]: 75% | Population Fragmented Nuclei (%) [10]: 16% | Population Healthy Nuclei (%) [10]: 72% | Population Hoechst High Intensity Objects (%) [10]: 3% | Population Membrane Permeable-Phenotype (%) [10]: 7% | Population Mitotic Cells (%) [10]: 25% | Population Normal (%) [10]: 96% | Population Pyknosed Nuclei (%) [10]: 11% | Population Tubulin-Different-Phenotype (%) [10]: 6% | Total Cell Count [10]: 225 | Population Apoptotic (%) [11]: 88% | Population Fragmented Nuclei (%) [11]: 40% | Population Healthy Nuclei (%) [11]: 21% | Population Hoechst High Intensity Objects (%) [11]: 31% | Population Membrane Permeable-Phenotype (%) [11]: 13% | Population Mitochondria Different-Phenotype (%) [11]: 30% | Population Mitotic Cells (%) [11]: 11% | Population Normal (%) [11]: 68% | Population Pyknosed Nuclei (%) [11]: 38% | Population Tubulin-Different-Phenotype (%) [11]: 13% | Total Cell Count [11]: 296 | Population Apoptotic (%) [12]: 93% | Population Fragmented Nuclei (%) [12]: 24% | Population Healthy Nuclei (%) [12]: 23% | Population Hoechst High Intensity Objects (%) [12]: 32% | Population Membrane Permeable-Phenotype (%) [12]: 27% | Population Mitochondria Different-Phenotype (%) [12]: 10% | Population Mitotic Cells (%) [12]: 6% | Population Normal (%) [12]: 67% | Population Pyknosed Nuclei (%) [12]: 51% | Population Tubulin-Different-Phenotype (%) [12]: 24% | Total Cell Count [12]: 180
